According to ChEMBL document CHEMBL3351484, “Positive allosteric modulators of 2-amino-3-(3-hydroxy-5-methylisoxazol-4-yl)propionic acid receptors belonging to 4-cyclopropyl-3,4-dihydro-2h-1,2,4-pyridothiadiazine dioxides and diversely chloro-substituted 4-cyclopropyl-3,4-dihydro-2H-1,2,4-benzothiadiazine 1,1-dioxides” (J Med Chem, 2014):
Active and inactive are the calls of the source. The calls are words filed in the database; no cut-off is given here.

Legend:
[1] = Positive allosteric modulation of AMPA receptor in rat embryonic cortex primary neuronal culture assessed as increase in AMPA-induced membrane depolarization by microplate reader; format: cell membranes; conditions: primary neuron
Method in brief: (§1)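 Primary cultures of rat embryonic cortical neurons; depolarization evoked by 300 μM AMPA read with fluorescent membrane potential dyes on an imaging plate reader. EC2× is the modulator level doubling the AMPA response (geometric mean, 95% CI).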

Hippocampus [2] = assay: Potentiation of tetanus-induced synaptic response in Wistar rat hippocampal dentate gyrus at 3 mg/kg, ip measured during 42 mins; format: functional, organism-based; design: dose 3 mg/kg
Rattus norvegicus [3] = species on record: Rattus norvegicus; assay: Positive allosteric modulation of AMPA receptor in rat hippocampal slice assessed as area of AMPA-mediated […] postsynaptic field potential in CA1 area at 10 uM; format: tissue-based; conditions: Hippocampus
Method in brief: (§2)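 Rat hippocampal slices perfused with medium containing 1.2 mM Mg2+; field EPSPs recorded in CA1 after electrical stimulation of Schaffer collaterals. Area, amplitude and half-width normalized to the 10 min baseline as 100%, reported as percent increase, mean ± SEM (n = 3–4).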

[4] = Drug uptake in mouse brain at 3 mg/kg, po qd after 20 mins by LC-MS/MS analysis; format: ADME, organism-based; design: dose 3 mg/kg, route oral; conditions: read-out: Drug uptake
Method in brief: (§3)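 NMRI mice dosed orally, killed by decapitation 20 min later; brain and blood rapidly removed and frozen, compound quantified by LC−MS/MS. Brain in ng/g, plasma in ng/mL; n = 3.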

Rattus norvegicus [5] = species on record: Rattus norvegicus; assay: Positive allosteric modulation of AMPA receptor in rat hippocampal slice assessed as increase in AMPA-mediated presynaptic noradrenaline release; format: tissue-based; design: concentration or dose not given beside the values; conditions: Hippocampus
Method in brief: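 Rat hippocampal slices, [3H]noradrenaline release evoked by (S)-AMPA 10 μM, modulator at 300 μM; release given as percent of (S)-AMPA alone taken as 100%.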

Primary neuron [6] = assay: Potentiation of AMPA receptor in rat embryonic cortex primary neuronal culture assessed as concentration required to 2-fold increase in AMPA-induced membrane depolarization by microplate reader; format: cell membranes; method in brief: as §1
Hippocampus [7] = assay: Potentiation of high-frequency stimulation-induced synaptic response in Wistar rat hippocampal dentate gyrus assessed as excitatory postsynaptic field potential at 10 mg/kg, ip after 3 hrs; format: functional, organism-based; design: dose 10 mg/kg
Method in brief: (§4)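 Anesthetized Wistar rats dosed ip; perforant-path stimulation with dentate gyrus responses. 1 h after dosing, LTP induced by tetanic high-frequency stimulation and responses followed 3 h; eight responses averaged (every 2 min), normalized to 60 min baseline. n = 8 per group; Dunnett test after two-way ANOVA versus vehicle.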

Mus musculus = assay: Increase in object recognition task in CD1 mouse at 1 mg/kg, po after 24 hrs; format: functional, organism-based; design: dose 1 mg/kg
Method in brief: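 Three-session test (habituation, familiarization, recognition) given at 24 h intervals in CD1 mice, compound given orally 1 h before each session. Durations of exploring new versus familiar objects recorded; mean + SEM, paired Student's t test versus familiar object.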

Rattus norvegicus [8] = species on record: Rattus norvegicus; assay: Positive allosteric modulation of AMPA receptor in rat hippocampal slice assessed as half-width of AMPA-mediated […] postsynaptic field potential in CA1 area at 10 uM; format: tissue-based; conditions: Hippocampus; method in brief: as §2
Primary neuron [9] = assay: Positive allosteric modulation of AMPA receptor in rat embryonic cortex primary neuronal culture assessed as maximal increase in AMPA-induced membrane depolarization normalized to AMPA-evoked response by microplate reader; format: cell membranes; method in brief: as §1
Rattus norvegicus [10] = species on record: Rattus norvegicus; assay: Positive allosteric modulation of AMPA receptor in rat hippocampal slice assessed as amplitude of AMPA-mediated […] postsynaptic field potential in CA1 area at 10 uM; format: tissue-based; conditions: Hippocampus; method in brief: as §2
[11] = Ratio of drug level in mouse brain to plasma at 3 mg/kg, po qd after 20 mins by LC-MS/MS analysis; format: ADME, organism-based; design: dose 3 mg/kg, route oral
Method in brief: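 Oral dosing in NMRI mice, 20 min before decapitation; brain and plasma levels measured by LC−MS/MS (n = 3), ratio taken as [brain]/[plasma] in mL/g.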

Hippocampus [12] = assay: Potentiation of high-frequency stimulation-induced synaptic response in Wistar rat hippocampal dentate gyrus assessed as increase in long-term potentiation at 10 mg/kg, ip after 1 hr; format: functional, organism-based; design: dose 10 mg/kg; method in brief: as §4
Hippocampus [13] = assay: Potentiation of high-frequency stimulation-induced synaptic response in Wistar rat hippocampal dentate gyrus assessed as excitatory postsynaptic field potential at 3 mg/kg, ip after 3 hrs; format: functional, organism-based; design: dose 3 mg/kg; method in brief: as §4
Rattus norvegicus [14] = species on record: Rattus norvegicus; assay: Positive allosteric modulation of AMPA receptor in rat hippocampal slice assessed as area of AMPA-mediated […] postsynaptic field potential in CA1 area at 3 uM; format: tissue-based; conditions: Hippocampus; method in brief: as §2
Rattus norvegicus [15] = species on record: Rattus norvegicus; assay: Positive allosteric modulation of AMPA receptor in rat hippocampal slice assessed as amplitude of AMPA-mediated […] postsynaptic field potential in CA1 area at 3 uM; format: tissue-based; conditions: Hippocampus; method in brief: as §2
Hippocampus [16] = assay: Potentiation of tetanus-induced synaptic response in Wistar rat hippocampal dentate gyrus at 3 mg/kg, ip measured first 18 mins; format: functional, organism-based; design: dose 3 mg/kg
Method in brief: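 Anesthetized Wistar rats, dosed ip at 3 or 10 mg/kg, n = 8 per group. Dentate gyrus responses evoked by perforant-path stimulation every 2 min, averaged over eight stimulations and normalized to the 60 min baseline. High-frequency tetanus given 1 h after dosing, with recording for 3 h. Potentiation duration judged per group against the 6 min pre-tetanus period.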

Rattus norvegicus [17] = species on record: Rattus norvegicus; assay: Positive allosteric modulation of AMPA receptor in rat hippocampal slice assessed as half-width of AMPA-mediated […] postsynaptic field potential in CA1 area at 3 uM; format: tissue-based; conditions: Hippocampus; method in brief: as §2
[18] = Drug uptake in mouse plasma at 3 mg/kg, po qd after 20 mins by LC-MS/MS analysis; format: ADME, organism-based; design: dose 3 mg/kg, route oral; method in brief: as §3
Glutamate receptor 2 = Glutamate receptor 2 (Homo sapiens, UniProt P42262); assay: Binding affinity to GluA2-LBD-L483Y-N754S complex (unknown origin) by isothermal titration calorimetry
Sequence of Glutamate receptor 2 (P42262 whole entry, the tested form may be a part): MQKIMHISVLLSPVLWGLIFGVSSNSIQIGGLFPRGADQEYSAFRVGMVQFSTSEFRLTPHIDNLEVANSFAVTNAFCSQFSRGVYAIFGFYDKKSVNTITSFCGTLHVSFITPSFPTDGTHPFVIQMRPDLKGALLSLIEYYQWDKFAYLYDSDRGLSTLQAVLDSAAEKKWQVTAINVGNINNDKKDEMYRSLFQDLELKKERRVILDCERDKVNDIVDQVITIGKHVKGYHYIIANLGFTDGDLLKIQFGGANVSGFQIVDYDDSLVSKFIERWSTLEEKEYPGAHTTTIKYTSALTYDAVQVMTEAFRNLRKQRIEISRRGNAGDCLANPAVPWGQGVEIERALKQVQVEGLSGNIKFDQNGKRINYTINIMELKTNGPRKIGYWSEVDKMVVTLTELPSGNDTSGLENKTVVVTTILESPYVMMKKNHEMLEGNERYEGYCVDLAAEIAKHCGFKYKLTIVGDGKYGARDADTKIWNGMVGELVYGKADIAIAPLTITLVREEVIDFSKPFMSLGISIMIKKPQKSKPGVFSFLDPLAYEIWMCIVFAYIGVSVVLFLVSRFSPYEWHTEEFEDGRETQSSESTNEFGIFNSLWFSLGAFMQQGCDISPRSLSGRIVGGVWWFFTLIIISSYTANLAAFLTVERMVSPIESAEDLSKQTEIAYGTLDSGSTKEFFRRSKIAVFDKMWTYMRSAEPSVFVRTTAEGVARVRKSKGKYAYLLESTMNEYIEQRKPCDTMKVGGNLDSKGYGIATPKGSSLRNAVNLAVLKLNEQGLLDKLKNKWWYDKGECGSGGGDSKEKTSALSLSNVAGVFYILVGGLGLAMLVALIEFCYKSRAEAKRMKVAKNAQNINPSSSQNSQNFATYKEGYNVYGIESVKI
Method in brief: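 Direct ITC titration at 25 °C. 20 × 2 μL injections at 3 min, the first 0.4 μL. First point discarded and dilution heat subtracted before a single-site fit. Mean of three titrations.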

| SMILES | EC50 [1] [µM] | Activity (Rattus norvegicus [5]) [%] | Activity (Primary neuron [6]) [µM] | Emax (Primary neuron [9]) | further results |
| --- | --- | --- | --- | --- | --- |
| O=S1(=O)NCN(C2CC2)c2ccc(Cl)cc21 | 2.9 | 411 | 0.68 | 11 | Activity (Hippocampus [2]): Active; Activity (Rattus norvegicus [3]): 145%; concentration at 20 min [4]: 72.7 ng/g; Activity (Hippocampus [7]): Active; Activity (Mus musculus): Active; Activity (Rattus norvegicus [8]): 113%; Activity (Rattus norvegicus [10]): 58%; Kp at 20 min [11]: 1.12; Activity (Hippocampus [12]): Active; Activity (Hippocampus [13]): Active; Activity (Rattus norvegicus [14]): 10%; Activity (Rattus norvegicus [15]): 5.3%; Activity (Hippocampus [16]): Active; Activity (Rattus norvegicus [17]): 9%; concentration at 20 min [18]: 64.7 ng/mL |
| O=S1(=O)NCN(C2CC2)c2ccc(F)cc21 | 0.9 | – | 0.27 | 15 | Kd (Glutamate receptor 2): 0.35 µM |
| O=S1(=O)NCN(C2CC2)c2ncc(Cl)cc21 | – | 276 | 2.4 | > 7 | – |
| O=S1(=O)NCN(C2CC2)c2cccnc21 | 1.5 | 323 | 0.35 | 10 | – |
| O=S1(=O)NCN(C2CC2)c2c(Cl)cccc21 | – | 196 | 27.1 | > 3 | – |
| O=S1(=O)NCN(C2CC2)c2ccncc21 | – | 330 | 4.4 | > 11 | – |
| O=S1(=O)NCN(C2CC2)c2ncccc21 | – | 221 | 13.9 | > 4 | – |
| O=S1(=O)NCN(C2CC2)c2cccc(Cl)c21 | – | 352 | 2 | > 9 | – |
| CCN1CNS(=O)(=O)c2cnccc21 | – | – | – | – | Kd (Glutamate receptor 2): 1200 µM |
| O=S1(=O)NCN(C2CC2)c2cc(Cl)ccc21 | – | 327 | 5.2 | > 5 | – |
